Data set [1] concerns Rattus norvegicus. Put plainly: Antihyperlipidemic activity in Triton-X-100-induced hyperlipidemia Wistar albino rat model assessed as reduction of LDL level in serum at 250 mg/kg, po qd for 7 days. In kind it is functional. In short, it runs like this: (§1)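 Male Wistar albino rats (200–250 g), fasted 18 h, then given a single i.p. injection of Triton-X-100 (100 mg/kg) in saline. Starting 72 h later, dosed orally once daily for 7 days with suspension in 5% CMC; six per group. Retro-orbital blood taken under ether; serum separated at 2500 × g, 15 min, 4 °C, and lipids assayed. Mean ± SEM, n = 6.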

For data set [2], the system named is Rattus norvegicus. Put plainly: Ratio of LDL level in serum to HDL level in serum in Triton-X-100-induced hyperlipidemia Wistar albino rat model at 250 mg/kg, po qd for 7 days. It is filed as functional. In short, it runs like this: (§2)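 Triton-X-100 hyperlipidemic male Wistar rats, n = 6 per group, dosed orally for 7 days in 5% CMC. Serum lipids were measured and risk ratios calculated per NCEP (2002): total cholesterol:HDL (atherogenic index) and LDL:HDL.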

Data set [3] relates to Rattus norvegicus. Put plainly: Antihyperlipidemic activity in Triton-X-100-induced hyperlipidemia Wistar albino rat model assessed as increase of HDL level in serum at 250 mg/kg, po qd for 7 days. In kind it is functional. In short, it runs like this:
as §1

For data set [4], the system named is Rattus norvegicus. Put plainly: Antihyperlipidemic activity in Triton-X-100-induced hyperlipidemia Wistar albino rat model assessed as reduction of triglyceride level in serum at 250 mg/kg, po qd for 7 days. In kind it is functional. In outline: as §1
Data set [5] concerns Rattus norvegicus. Put plainly: Antihyperlipidemic activity in Triton-X-100-induced hyperlipidemia Wistar albino rat model assessed as reduction of VLDL level in serum at 250 mg/kg, po qd for 7 days. In kind it is functional. In short, it runs like this:
as §1

The test system of data set [6] is Rattus norvegicus. Put plainly: Ratio of total cholesterol level in serum to HDL level in serum in Triton-X-100-induced hyperlipidemia Wistar albino rat model at 250 mg/kg, po qd for 7 days. It is filed as functional. In outline:
as §2

Data set [7] deals with Rattus norvegicus. Put plainly: Antihyperlipidemic activity in Triton-X-100-induced hyperlipidemia Wistar albino rat model assessed as reduction of total cholesterol level in serum at 250 mg/kg, po qd for 7 days. In kind it is functional. In short, it runs like this: as §1
The test system of data set [8] is Rattus norvegicus. Put plainly: Hepatotoxicity in Triton-X-100-induced hyperlipidemia Wistar albino rat model assessed as SGOT level in serum at 250 mg/kg, po qd for 7 days. In kind it is toxicity, organism-based. On the set-up: dose 250 mg/kg, route oral. The conditions noted are these: in vivo, 168 h. In outline:
(§3)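 Serum from Triton-X-100 hyperlipidemic male Wistar rats, dosed orally daily for 7 days in 5% CMC. Blood taken retro-orbitally under ether. Assays: alanine transferase and aspartate transferase reported in IU, alkaline phosphatase in KA units. Normal ranges are given alongside.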

The test system of data set [9] is Rattus norvegicus. Put plainly: Hepatotoxicity in Triton-X-100-induced hyperlipidemia Wistar albino rat model assessed as SGPT level in serum at 250 mg/kg, po qd for 7 days. In kind it is toxicity, organism-based. On the set-up: dose 250 mg/kg, route oral. To be noted: in vivo, 168 h. In outline: as §3
In data set [10] the test system is Rattus norvegicus. Put plainly: Hepatotoxicity in Triton-X-100-induced hyperlipidemia Wistar albino rat model assessed as alkaline phosphatase level in serum at 250 mg/kg, po qd for 7 days. On the set-up: dose 250 mg/kg, route oral. It is filed as toxicity, organism-based. To be noted: in vivo, 168 h. In outline: as §3
Data set [11] has as its system Rattus norvegicus. Put plainly: Protective activity against Triton-X-100-induced hepatotoxicity in Wistar albino rat assessed as mild cytoplasmic fatty infiltration and mild granular degeneration in liver at 250 mg/kg, po qd for 7 days. It is filed as functional, organism-based. On the set-up: dose 250 mg/kg.
Data set [12] relates to Rattus norvegicus. Put plainly: Protective activity against Triton-X-100-induced hepatotoxicity in Wistar albino rat assessed as mild cytoplasmic fatty infiltration and mild to moderate granular degeneration in liver at 250 mg/kg, po qd for 7 days. In kind it is functional, organism-based. On the set-up: dose 250 mg/kg.

SMILES strings stand for the structures. Calls of active or inactive are those of the source. The calls are words filed in the database; no cut-off is given here.

The record followed here is ChEMBL document CHEMBL2429797, “2,5,6-trisubstituted imidazo[2,1-b][1,3,4]thiadiazoles: search for antihyperlipidemic agents” (Eur J Med Chem, 2013).

As for `COc1ccc(/N=C/c2c(-c3ccccc3)nc3sc(-c4ccc5c(c4)OCO5)nn23)cc1`, the Activity in the data set on Rattus norvegicus [1] was 64.73 mg/dL; in the data set with Rattus norvegicus [3], 28.83 mg/dL; in the data set on Rattus norvegicus [4], 84.98 mg/dL; with Rattus norvegicus [5] it was 18.46 mg/dL; with Rattus norvegicus [7], 113.98 mg/dL. In addition, the Ratio was determined as 2.24 in the data set with Rattus norvegicus [2] and 3.95 in the data set with Rattus norvegicus [6].

`Cc1ccc(/N=C/c2c(-c3ccccc3)nc3sc(-c4ccc5c(c4)OCO5)nn23)cc1`: the Activity stood at 66.32 mg/dL in the data set on Rattus norvegicus [1]; 23.34 mg/dL with Rattus norvegicus [3]; 88.43 mg/dL in the data set on Rattus norvegicus [4]; 22.83 mg/dL with Rattus norvegicus [5]; 114.36 mg/dL in the data set with Rattus norvegicus [7]. Also, the Ratio came to 2.84 in the data set with Rattus norvegicus [2] and 4.89 in the data set with Rattus norvegicus [6].

On to `CC(C)OC(=O)C(C)(C)Oc1ccc(C(=O)c2ccc(Cl)cc2)cc1` [FENOFIBRATE], for which the Activity in the data set with Rattus norvegicus [1] turned out to be 51.68 mg/dL; in the data set on Rattus norvegicus [3], 35.21 mg/dL; in the data set with Rattus norvegicus [8], 49.45 IU; in the data set on Rattus norvegicus [4], 71.23 mg/dL; in the data set with Rattus norvegicus [9], 26.43 IU; in the data set on Rattus norvegicus [5], 13.67 mg/dL. For the same compound, the Activity amounted to 102.24 mg/dL with Rattus norvegicus [7] and 28.33 KA in the data set on Rattus norvegicus [10]. Also, the Ratio in the data set with Rattus norvegicus [2] came out at 1.46; with Rattus norvegicus [6], 2.9.

Turning to `O=C(N/N=C/c1c(-c2ccc(Cl)cc2)nc2sc(-c3ccc4c(c3)OCO4)nn12)c1ccccc1`, the Activity in the data set with Rattus norvegicus [1] is 59.12 mg/dL; with Rattus norvegicus [3] it was 29.93 mg/dL; in the data set on Rattus norvegicus [4] it was 80.67 mg/dL; in the data set with Rattus norvegicus [5], 16.34 mg/dL; with Rattus norvegicus [7] it was 107.87 mg/dL. Further, the figures for the Ratio with Rattus norvegicus [2] and with Rattus norvegicus [6] were 1.97 and 3.6, respectively.

On to `C(=N\c1ccccc1)/c1c(-c2ccccc2)nc2sc(-c3ccc4c(c3)OCO4)nn12`, for which the Activity in the data set with Rattus norvegicus [1] turned out to be 65.85 mg/dL; in the data set on Rattus norvegicus [3] it was 25.12 mg/dL; in the data set with Rattus norvegicus [4], 89.12 mg/dL; in the data set with Rattus norvegicus [5], 21.54 mg/dL; in the data set with Rattus norvegicus [7], 118.23 mg/dL. Besides, the Ratio in the data set with Rattus norvegicus [2] is on record as 2.62; in the data set with Rattus norvegicus [6], 4.7.

Take `NS(=O)(=O)c1ccc(/N=C/c2c(-c3ccc(Cl)cc3)nc3sc(-c4ccc5c(c4)OCO5)nn23)cc1`: the Activity in the data set on Rattus norvegicus [1] worked out at 52.23 mg/dL; with Rattus norvegicus [3], 33.78 mg/dL; with Rattus norvegicus [8], 51.7 IU; in the data set with Rattus norvegicus [4], 79.54 mg/dL; in the data set on Rattus norvegicus [9] it was 28.6 IU; in the data set with Rattus norvegicus [5], 14.73 mg/dL. Besides, the Activity in the data set with Rattus norvegicus [7] is 101.56 mg/dL; in the data set on Rattus norvegicus [10], 29.3 KA. Besides, the Ratio with Rattus norvegicus [2] turned out to be 1.54; in the data set with Rattus norvegicus [6], 3. Besides, in the data set on Rattus norvegicus [11], the result was Active.

As for `COc1ccc(/N=C/c2c(-c3ccc(Cl)cc3)nc3sc(-c4ccc5c(c4)OCO5)nn23)cc1`, the Activity turned out to be 59.85 mg/dL in the data set with Rattus norvegicus [1]; 31.34 mg/dL in the data set with Rattus norvegicus [3]; 83.56 mg/dL with Rattus norvegicus [4]; 16.86 mg/dL in the data set with Rattus norvegicus [5]; 107.83 mg/dL in the data set with Rattus norvegicus [7]. Moreover, the figures for the Ratio in the data set on Rattus norvegicus [2] and in the data set on Rattus norvegicus [6] were 1.9 and 3.44, respectively.

In the case of `Cc1ccc(/N=C/c2c(-c3ccc(Cl)cc3)nc3sc(-c4ccc5c(c4)OCO5)nn23)cc1`, the Activity was 68.84 mg/dL in the data set with Rattus norvegicus [1]; 29.12 mg/dL with Rattus norvegicus [3]; 85.67 mg/dL in the data set with Rattus norvegicus [4]; 18.35 mg/dL in the data set with Rattus norvegicus [5]; 113.28 mg/dL in the data set with Rattus norvegicus [7]. In addition, the Ratio in the data set on Rattus norvegicus [2] turned out to be 2.36; in the data set with Rattus norvegicus [6] it was 3.89.

Regarding `Cc1cccc(/N=C/c2c(-c3ccc(Cl)cc3)nc3sc(-c4ccc5c(c4)OCO5)nn23)c1`, the Activity is 62.83 mg/dL in the data set on Rattus norvegicus [1]; 28.12 mg/dL in the data set with Rattus norvegicus [3]; 86.23 mg/dL in the data set with Rattus norvegicus [4]; 19.93 mg/dL in the data set on Rattus norvegicus [5]; 113.72 mg/dL in the data set on Rattus norvegicus [7]. In addition, the results for the Ratio in the data set on Rattus norvegicus [2] and in the data set on Rattus norvegicus [6] were 2.23 and 4.04, respectively.

Regarding `Brc1ccc(/N=C/c2c(-c3ccccc3)nc3sc(-c4ccc5c(c4)OCO5)nn23)cc1`, the Activity in the data set with Rattus norvegicus [1] is 63.74 mg/dL; with Rattus norvegicus [3] it was 24.78 mg/dL; in the data set on Rattus norvegicus [4], 86.89 mg/dL; with Rattus norvegicus [5], 19.86 mg/dL; in the data set with Rattus norvegicus [7], 112.78 mg/dL. Also, the Ratio in the data set with Rattus norvegicus [2] was found to be 2.57; with Rattus norvegicus [6], 4.55.

As to `O=[N+]([O-])c1ccc(/N=C/c2c(-c3ccc(Cl)cc3)nc3sc(-c4ccc5c(c4)OCO5)nn23)cc1`, the Activity stood at 58.24 mg/dL in the data set with Rattus norvegicus [1]; 31.54 mg/dL with Rattus norvegicus [3]; 49.9 IU with Rattus norvegicus [8]; 82.56 mg/dL with Rattus norvegicus [4]; 28.3 IU with Rattus norvegicus [9]; 18.13 mg/dL with Rattus norvegicus [5]. The Activity with Rattus norvegicus [7] worked out at 105.56 mg/dL; in the data set on Rattus norvegicus [10] it was 28.8 KA. The Ratio with Rattus norvegicus [2] was determined as 1.84; with Rattus norvegicus [6], 3.34.

As for `O=C(O)c1ccc(/N=C/c2c(-c3ccc(Cl)cc3)nc3sc(-c4ccc5c(c4)OCO5)nn23)cc1`, the Activity with Rattus norvegicus [1] came out at 49.94 mg/dL; in the data set with Rattus norvegicus [3], 34.78 mg/dL; in the data set with Rattus norvegicus [8], 48.3 IU; in the data set on Rattus norvegicus [4], 76.89 mg/dL; in the data set with Rattus norvegicus [9], 26.8 IU; in the data set on Rattus norvegicus [5], 15.85 mg/dL. For the same compound, the Activity with Rattus norvegicus [7] was found to be 96.12 mg/dL; in the data set on Rattus norvegicus [10], 29.5 KA. Also, the figures for the Ratio in the data set with Rattus norvegicus [2] and in the data set on Rattus norvegicus [6] were 1.43 and 2.76, respectively. Moreover, the outcome in the data set with Rattus norvegicus [11] was Active.

As to `Clc1ccc(-c2nc3sc(-c4ccc5c(c4)OCO5)nn3c2/C=N/c2ccc(Br)cc2)cc1`, in the data set on Rattus norvegicus [12], the outcome was Active. Also, the Activity in the data set on Rattus norvegicus [1] was found to be 53.82 mg/dL; in the data set with Rattus norvegicus [3], 32.85 mg/dL; with Rattus norvegicus [8], 58.8 IU; with Rattus norvegicus [4] it was 83.43 mg/dL; in the data set with Rattus norvegicus [9], 29.3 IU; with Rattus norvegicus [5] it was 16.85 mg/dL. Moreover, the Activity with Rattus norvegicus [7] worked out at 103.54 mg/dL; with Rattus norvegicus [10], 26.6 KA. Further, the Ratio with Rattus norvegicus [2] is 1.63; in the data set with Rattus norvegicus [6] it was 3.15.

With `Fc1ccc(/N=C/c2c(-c3ccc(Cl)cc3)nc3sc(-c4ccc5c(c4)OCO5)nn23)cc1Cl`, the Activity with Rattus norvegicus [1] worked out at 54.95 mg/dL; with Rattus norvegicus [3], 33.57 mg/dL; with Rattus norvegicus [8] it was 56.5 IU; in the data set with Rattus norvegicus [4] it was 80.45 mg/dL; in the data set on Rattus norvegicus [9], 27.8 IU; with Rattus norvegicus [5] it was 15.43 mg/dL. In addition, the Activity in the data set with Rattus norvegicus [7] was 99.89 mg/dL; in the data set on Rattus norvegicus [10] it was 27.3 KA. Further, the results for the Ratio with Rattus norvegicus [2] and with Rattus norvegicus [6] were 1.63 and 2.97, respectively. For the same compound, the result in the data set with Rattus norvegicus [11] was Active.
